Results on 1 compound are retold here after ChEMBL document CHEMBL3525987, “Assessment of exposure of metabolites in preclinical species and humans at steady state from the single-dose radiolabeled absorption, distribution, metabolism, and excretion studies: a case study” (Drug Metab Dispos, 2012).

Series [1] relates to Homo sapiens. Nature of the series: Tmax as total radioactivity in human plasma at 100 mg, po administered as single dose by LC-MS/MS analysis. The series is classed as ADME, organism-based. The arrangement: dosed compound name [14C]lixivaptan. The settings on record: in vivo. The procedure, abridged: (§1)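 Single oral 100 mg [14C]drug to healthy male volunteers; plasma at 0.25-144 h. Parent by validated LC-MS/MS, total radioactivity by LSC as ng-equiv/ml; Tmax from observed data; t1/2 = 0.693/kel from log-linear terminal regression.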

Series [2] concerns Rattus norvegicus. Nature of the series: Drug recovery in cage wash/debris of male Sprague-Dawley rat at 10 mg/kg, po administered as single dose via gavage measured after 168 hrs by liquid scintillation counting. The series is classed as ADME, organism-based. The following applies: in vivo. The arrangement: dose 10 mg/kg, dosed compound name [14C]lixivaptan, route oral. The procedure, abridged:
(§2)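 Intact SD rats (3/gender) dosed by gavage with [14C]drug 10 mg/kg (10 ml/kg, pluronic F68/water), housed in metabolism cages; urine and feces at 0-8, 8-24 h, then every 24 h to 7 days. Urine counted by LSC; feces homogenized 20% w/w in water, combusted, trapped CO2 counted; cage wash/debris included; % of dose.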

Series [3] in a line: Drug recovery in urine of female Sprague-Dawley rat at 10 mg/kg, po administered as single dose via gavage measured after 168 hrs by liquid scintillation counting. On the set-up: dose 10 mg/kg, dosed compound name [14C]lixivaptan, route oral. Type of series: ADME, organism-based. The following applies: in vivo. The procedure, abridged:
as §2

Series [4] deals with Rattus norvegicus. Nature of the series: Total drug recovery in bile duct-cannulated female Sprague-Dawley rat at 10 mg/kg, po administered as single dose via gavage measured 0 to 48 hrs by liquid scintillation counting. Type of series: ADME, organism-based. The following applies: in vivo. The arrangement: dose 10 mg/kg, dosed compound name [14C]lixivaptan, route oral.
For series [5], the system named is Homo sapiens. Briefly: AUC (0 to 24 hrs) in human at 100 mg, po administered as single dose. The series is classed as ADME, organism-based, Plasma. On the set-up: time < 24 hr, dose 100 mg, route oral, dosed compound name [14C]lixivaptan. The settings on record: in vivo. The procedure, abridged: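 Healthy young men fasted 10 h and took one oral dose of [14C]lixivaptan, 100 mg (200 µCi) as two capsules with water, eating 4 h later. Plasma from each subject at 0.5, 2, 4, 8, 12, 24 and 36 h was acetonitrile-extracted and profiled by C18 radio-HPLC (formic acid/acetonitrile gradient) with flow detection. Component concentrations were % of radioactivity × total plasma radioactivity, giving AUC0-24 in ng-equiv.h/ml.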

Series [6] has as its system Canis familiaris. Nature of the series: AUC (0 to 24 hrs) in beagle dog at 10 mg/kg, po administered as single dose. Type of series: ADME, organism-based, Canis lupus familiaris, Plasma. On the set-up: time < 24 hr, dose 10 mg/kg, dosed compound name [14C]lixivaptan, route oral. The settings on record: in vivo. The procedure, abridged:
(§3)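 Four male beagles fasted 18 h were gavaged once with [14C]lixivaptan at 10 mg/kg (2 ml/kg). The 5.0 mg/ml suspension was in deionized water with pluronic F68 (1.04 µCi/mg). Jugular K2EDTA plasma was taken at 2, 8 and 24 h and extracted twice with 2 volumes of acetonitrile. Profiling used C18 radio-HPLC (ammonium formate/acetonitrile gradient) with on-line flow scintillation detection. Each peak is reported as percent of plasma radioactivity.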

Series [7] deals with Rattus norvegicus. Briefly: AUC (0 to 24 hrs) in male Sprague-Dawley rat at 10 mg/kg, po administered as single dose via gavage. The series is classed as ADME, organism-based, Plasma. On the set-up: time < 24 hr, dose 10 mg/kg, dosed compound name [14C]lixivaptan, route oral. The following applies: in vivo. The procedure, abridged: (§4)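 Sprague-Dawley rats (9/gender) were fasted 18 h and gavaged once with [14C]lixivaptan at 10 mg/kg (10 ml/kg), about 29.8 µCi/mg, suspended in deionized water with pluronic F68. Plasma came by cardiac puncture under isoflurane at 1, 8 and 24 h (3/gender/time) and was extracted twice with 2 volumes of acetonitrile. C18 radio-HPLC with a flow scintillation detector gave percent of plasma radioactivity per peak.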

Series [8] deals with Homo sapiens. Briefly: Half life as total radioactivity in human plasma at 100 mg, po administered as single dose by LC-MS/MS analysis. The series is classed as ADME, organism-based. On the set-up: dosed compound name [14C]lixivaptan. The settings on record: in vivo. The procedure, abridged:
as §1

Series [9] has as its system Rattus norvegicus. Nature of the series: Half life as total radioactivity in male Sprague-Dawley rat plasma at 10 mg/kg, po administered as single dose via gavage by LC-MS/MS analysis. The series is classed as ADME, organism-based. The arrangement: dose 10 mg/kg, dosed compound name [14C]lixivaptan, route oral. The settings on record: in vivo. The procedure, abridged:
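Jugular-vein cannulated SD rats (5/gender) given gavage [14C]drug 10 mg/kg in pluronic F68/water; K2EDTA blood 0.25-168 h with donor blood replacement. Parent by validated LC-MS/MS, radioactivity by LSC; Tmax observed; t1/2 = 0.693/kel by terminal log-linear regression.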

For series [10], the system named is Rattus norvegicus. Nature of the series: Cmax as total radioactivity in female Sprague-Dawley rat plasma at 10 mg/kg, po administered as single dose. The arrangement: dose 10 mg/kg, dosed compound name [14C]lixivaptan, route oral. The settings on record: in vivo. The series is classed as ADME, organism-based. The procedure, abridged:
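Jugular-cannulated Sprague-Dawley rats (5/gender) were fasted 18 h and gavaged once with 10 mg/kg [14C]lixivaptan suspended in water/pluronic F68. K2EDTA blood was taken at 0.25–168 h, with donor blood replaced from 1 h on. Total radioactivity was read by LSC (ng-equiv/ml) and parent by validated LC-MS/MS. Noncompartmental Cmax, log-linear kel and trapezoidal AUC followed.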

For series [11], the system named is Canis familiaris. Nature of the series: Half life as total radioactivity in male beagle dog plasma at 10 mg/kg, po administered as single dose by LC-MS/MS analysis. The settings on record: in vivo. Type of series: ADME, organism-based, Canis lupus familiaris. The arrangement: dose 10 mg/kg, dosed compound name [14C]lixivaptan, route oral. The procedure, abridged:
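Male beagles given 10 mg/kg [14C]drug oral suspension; jugular K2EDTA blood at 0.25-168 h. Parent by validated LC-MS/MS, total radioactivity by LSC; Tmax observed; t1/2 = 0.693/kel from terminal log-linear regression.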

Series [12] concerns Canis familiaris. Nature of the series: AUC(0 to t) as total radioactivity in male beagle dog plasma at 10 mg/kg, po administered as single dose by LC-MS/MS analysis. The series is classed as ADME, organism-based, Canis lupus familiaris. The arrangement: dose 10 mg/kg, dosed compound name [14C]lixivaptan, route oral. The following applies: in vivo. The procedure, abridged: (§5)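 Four male beagles were fasted 18 h and gavaged once with 10 mg/kg (2 ml/kg) [14C]lixivaptan as a 5.0 mg/ml water/pluronic F68 suspension. Jugular K2EDTA blood was sampled from 0.25 to 168 h. Plasma total radioactivity was counted by LSC as ng-equiv/ml and lixivaptan by validated LC-MS/MS. Noncompartmental Cmax, t1/2 and trapezoidal AUC were derived.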

In series [13] the test system is Canis familiaris. Nature of the series: AUC(0 to infinity) as total radioactivity in male beagle dog plasma at 10 mg/kg, po administered as single dose by LC-MS/MS analysis. Type of series: ADME, organism-based, Canis lupus familiaris. The settings on record: in vivo. On the set-up: time infinity, dose 10 mg/kg, dosed compound name [14C]lixivaptan, route oral. The procedure, abridged:
as §5

The nature of series [14]: Retention time of the compound by HPLC analysis. Type of series: physicochemical. The arrangement: dosed compound name [14C]lixivaptan.
The test system of series [15] is Homo sapiens. Briefly: Drug level in human plasma at 100 mg, po administered as single dose measured after 0.5 hrs by liquid scintillation counting. Type of series: ADME, organism-based. On the set-up: dosed compound name [14C]lixivaptan. The settings on record: in vivo. The procedure, abridged:
(§6)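 Healthy male volunteers fasted ≥10 h, given single oral 100 mg (200 µCi) [14C]drug as two 50-mg capsules with 250 ml water. Plasma (from ~50 ml blood) at 0.5, 2, 4, 8, 12, 24, 36 h, profiled per subject. Acetonitrile extraction, C18 radio-HPLC with 0.2% formic acid acetonitrile/water gradient, on-line radioactivity detection as % plasma radioactivity; ng-equiv/ml from % × total radioactivity.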

Series [16] has as its system Homo sapiens. Nature of the series: Drug level in human plasma at 100 mg, po administered as single dose measured after 12 hrs by liquid scintillation counting. The series is classed as ADME, organism-based. The arrangement: dosed compound name [14C]lixivaptan. The settings on record: in vivo. The procedure, abridged: as §6
Series [17] deals with Rattus norvegicus. Nature of the series: Drug level in male Sprague-Dawley rat plasma at 10 mg/kg, po administered as single dose via gavage measured after 1 hr by liquid scintillation counting. The series is classed as ADME, organism-based. The arrangement: dose 10 mg/kg, dosed compound name [14C]lixivaptan, route oral. The settings on record: in vivo. The procedure, abridged: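 Single oral gavage of [14C]drug (10 mg/kg, 10 ml/kg) as suspension in deionized water with pluronic F68, ~29.8 µCi/mg; SD rats fasted 18 h, fed 4 h post-dose. Blood by cardiac puncture under isoflurane, 3 rats/time/gender, into K2EDTA at 1, 8, 24 h; plasma extracted twice with 2 vol acetonitrile, radio-HPLC on C18 with flow radioactivity detection, expressed as % plasma radioactivity.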

Series [18] has as its system Rattus norvegicus. Nature of the series: Drug level in female Sprague-Dawley rat plasma at 10 mg/kg, po administered as single dose via gavage measured after 8 hrs by liquid scintillation counting. On the set-up: dose 10 mg/kg, dosed compound name [14C]lixivaptan, route oral. The series is classed as ADME, organism-based. The settings on record: in vivo. The procedure, abridged:
as §4

For series [19], the system named is Canis familiaris. Nature of the series: Drug level in beagle dog plasma at 10 mg/kg, po administered as single dose measured after 8 hrs by liquid scintillation counting. Type of series: ADME, organism-based, Canis lupus familiaris. The arrangement: dose 10 mg/kg, dosed compound name [14C]lixivaptan, route oral. The following applies: in vivo. The procedure, abridged:
as §3

In series [20] the test system is Homo sapiens. Nature of the series: Cmax in human at 100 mg, po. The following applies: in vivo.

`Cc1ccc(F)cc1[14C](=O)Nc1ccc(C(=O)N2Cc3cccn3Cc3ccccc32)c(Cl)c1`: in the series with Homo sapiens [1], the Tmax came out at 1.2 h. For the same compound, the Radiolabel recovery in the series with Rattus norvegicus [2] is 2.2%; in series [3], 7.6%; in the series with Rattus norvegicus [4], 70.5%. The AUC was determined as 1860 ng.Eq.hr/ml in the series on Homo sapiens [5], 11200 ng.Eq.hr/ml with Canis familiaris [6], 632 ng.Eq.hr/ml in the series with Rattus norvegicus [7] and 94900 ng.Eq.hr/ml in the series on Canis familiaris [13]. In addition, the results for the t1/2 in the series on Homo sapiens [8], in the series on Rattus norvegicus [9] and with Canis familiaris [11] were 25.5 h, 36.6 h and 69.7 h, respectively. The results for the Cmax with Rattus norvegicus [10] and in the series with Homo sapiens [20] were 1960 ngequiv/ml and 454 ngequiv/ml, respectively. The AUCt in the series on Canis familiaris [12] is 82800 ng.Eq.hr/ml. The same compound registered a Retention_time in [14] of 34.3 min. In addition, the Compound recovery is on record as 43.5% in the series with Homo sapiens [15]; 5.6% with Homo sapiens [16]; 4.1% with Rattus norvegicus [17]; 12.2% with Rattus norvegicus [18]; 14.9% in the series with Canis familiaris [19].

For orientation: Tmax means the time from dosing to the highest level.
